Compound activity deposited in PubChem by several laboratories.
The list is not random: actives were taken first. Their share in the collection is about 4.7%.
RGS4 pot: RGS4 potentiation or activation; HEK293 M3R/inducible RGS4, carbachol calcium flux Fluo4; active compounds read low; B-score at 10 µM; 0.92% of 310,000 active;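 active = B-score of the integrated calcium signal more than 4 SD below the library mean, with starting fluorescence not abnormally high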;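 also: negative B-score means reduced calcium response which marks RGS4 activation or potentiation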
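test system = HEK293 cells with stable M3R and inducible RGS4 | schedule = recording 10 s baseline at 1 Hz, 100 s post-agonist | technique = Fluo4-AM (2 µM) calcium-flux fluorescence, kinetic read | measure = Agonist-evoked peak-minus-minimum fluorescence over baseline, integrated ratio, B score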
MrgX1 ag: human MrgX1 receptor agonism, primary screen; Q96LB2; MrgX1-HEK293 cells, Fluo-4 calcium fluorescence, agonist mode; active compounds read high; B-score at 10 µM; 0.44% of 310,000 active;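 active = calcium response B-score plate-corrected fluorescence ratio at least 3 library SD, with starting fluorescence B-score inside 5 SD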
Target sequence (Q96LB2 whole entry, looked up): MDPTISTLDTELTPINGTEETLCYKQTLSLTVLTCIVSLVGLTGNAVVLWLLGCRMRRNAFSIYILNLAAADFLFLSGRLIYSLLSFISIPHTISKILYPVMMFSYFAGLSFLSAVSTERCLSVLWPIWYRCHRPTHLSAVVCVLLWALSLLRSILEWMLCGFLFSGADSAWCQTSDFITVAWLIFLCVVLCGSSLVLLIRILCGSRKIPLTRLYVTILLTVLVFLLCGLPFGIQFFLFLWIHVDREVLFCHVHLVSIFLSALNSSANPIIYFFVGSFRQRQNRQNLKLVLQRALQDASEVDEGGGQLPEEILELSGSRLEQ
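Material – MrgX1-expressing HEK293 cells · Input – 15,000 cells seeded per well · Dosing – compound as first of three additions · Times – overnight seeding, then 1 h dark dye loading · Measured by – kinetic Fluo-4 NW fluorescence of intracellular calcium · Read-out – B-scored fluorescence response ratio · Benchmarks – positive and negative control wells on each plate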
MrgX1 PAM: allosterically activates human MrgX1 receptor signaling; Q96LB2; MrgX1-HEK293, Fluo-4 calcium flux, FDSS; active compounds read high; B-score at 10 µM; 0.63% of 310,000 active; AID 588675;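 active = plate-corrected calcium response at least 3 library SD above typical, normal starting fluorescence, not activating the receptor alone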;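 also: compound read alongside a low EC10 to EC30 dose of BAM8-22 agonist; peak minus trough fluorescence over baseline measured at the second addition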
MrgX1 antag: antagonists of human MrgX1 receptor | Q96LB2 | MRGX1-HEK293 calcium flux, Fluo-4, BAM8-22 antagonism; active compounds read low | B-score at 10 µM | 1.3% of 310,000 active;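 active = calcium-response B-score plate-corrected more than 3 library SD below zero, starting fluorescence within 5 deviations, no agonist response on first addition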;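 also: peak minus trough fluorescence over baseline after final BAM8-22 challenge near maximal dose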
RGS4 inh: human RGS4 inhibition | P49798 | HEK293 M3R/RGS4 inducible, Fluo-4 calcium flux; active compounds read high; triggered by carbachol at its EC20 | B-score at 10 µM | 0.45% of 310,000 active;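 active = B-score, a plate-corrected calcium signal, over three deviations above library mean, with baseline fluorescence within five deviations of library mean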;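 also: RGS4 expression induced by doxycycline in cells with stable M3 receptor; B-score is computed from the integrated fluorescence ratio over baseline after carbachol; higher B-score means a larger calcium signal and so more RGS4 inhibition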
Target sequence (P49798 whole entry, looked up): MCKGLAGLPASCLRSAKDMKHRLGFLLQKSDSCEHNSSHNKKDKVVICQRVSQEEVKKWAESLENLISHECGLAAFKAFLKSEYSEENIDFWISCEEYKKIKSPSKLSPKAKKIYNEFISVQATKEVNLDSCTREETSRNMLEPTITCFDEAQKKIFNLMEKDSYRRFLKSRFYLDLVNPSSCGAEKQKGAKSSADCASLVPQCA
Cl transport mod: modulators of human KCC2 chloride dependent transport. 2.2% of 190,000 active. B-score of Tl+ flux slope (higher = more flux/activation; lower = inhibition) at 10 µM. KCC2 cells, thallium flux FluoZin-2 fluorescence. Q9H2X9;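 active = thallium flux slope and its plate-corrected score both differing from the plate sample mean at a set confidence after two filtering rounds, in either direction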;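 also: slope of fluorescence scaled to starting intensity during 10 to 20 s after thallium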
Numbers without * were called inactive; i = inactive; . = no result given; ! = a repeat was not active.

SMILES	RGS4 pot	MrgX1 ag	MrgX1 PAM	MrgX1 antag	RGS4 inh	Cl transport mod
O=[N+]([O-])c1cc(F)c(N2CCCCCC2)cc1N1CCNCC1	i	i	i	-5.18*	i	-0.0735
Cc1c(C=O)c2ccccc2n1Cc1ccc([N+](=O)[O-])cc1	i	i	i	-5.27*	i	-0.819
CC(C)c1ccc(NC(=O)CCNC(=O)N2C[C@H]3C[C@@H](C2)c2cccc(=O)n2C3)cc1	i	i	i	i	i	.
COc1ccc(C(=O)C2CCCN(C3CSCCSC3)C2)cc1OC (stereo unspecified)	-7.48*	i	i	i	i	0.155
O=[N+]([O-])c1ccc(-[n+]2c(-c3ccccc3)cc(-c3ccccc3)cc2-c2ccccc2)cc1	i	i	8.42*	i	i	.
Clc1cnc(Oc2ccc(Oc3ncc(Cl)cc3Cl)cc2)c(Cl)c1	i	i	12.6*	i	i	0.806
CCN(CC)S(=O)(=O)c1ccc(NN=C(C#N)C#N)cc1	i	i	i	-7.38*	i	-0.957
O=C1NC(=O)N(Cc2ccccc2)C(=O)/C1=C/c1cnn(-c2ccccc2)c1	i	i	i	-5.49*	i	0.015
FC(F)=C(F)CCSc1ncn[nH]1	i	i	i	i	i	-0.134
COC(=O)C1=C(c2cccc(OC)c2OC)C[C@@H]2CC[C@H]1N2C(=O)NCc1ccco1	i	i	i	i	i	.
O=C([O-])c1ccc(-[n+]2c(-c3ccccc3)cc(-c3ccccc3)cc2-c2ccccc2)cc1	i	i	i	i	i	.
c1ccc(-c2ccc(-c3n(-c4ccccn4)c4ccccc4[n+]3-c3ccccn3)cc2)cc1	i	.	.	.	i	0.0131
N#CC(C#N)=NNc1ccc(-n2ccc(C(F)(F)F)n2)cc1	i	i	i	i	i	-0.0225
COc1cccc(N(C(C)=O)C2=NCCCS2)c1	i	i	i	i	i	.
O=C(Cn1c(NCCCl)nc2ccccc21)c1ccc(Br)cc1	i	i	i	i	i	.
CCCCCCn1c(O)c(/C=N/N2CCCCCC2)c(=O)[nH]c1=O	i	i	i	i	i	0.727
COc1ccc(SCC2CN(C)CCC2c2ccc(F)cc2)cc1 (stereo unspecified)	i	i	i	i	i	.
C=C(C=O)CC1CC(O)[C@]2(C)OC3CC4OC5C[C@]6(C)O[C@]7(C)CCC8OC9C[C@]%10(C)OC%11C(C)=CC(=O)OC%11CC%10OC9C[C@@H](C)C8OC7CC6O[C@]5(C)CC5OC5C4OC3CC2O1 (stereo partly specified)	i	i	i	-5.41*	i	-0.0388
C=CC[C@@H](C)CC(=O)C(CCCN=[N+]=[N-])SOOc1ccccc1 (stereo partly specified)	.	i	i	i	.	.
Cc1ccc(S(=O)(=O)N2CCN(C(=O)COC(=O)Cc3ccccc3)CC2)c(C)c1	i	i	i	i	i	.
O=C1N(c2nncs2)CCN1[N+](=O)[O-]	i	i	i	i	i	0.0683
O=C(c1ccc(Cl)cc1)C1CCCN(Cc2cccc3cccnc23)C1 (stereo unspecified)	-7.07*	i	i	i	i	-0.185
O=C1NC(=O)C(=Cc2ccc(N3CCOCC3)o2)C(=O)N1	-7.64*	i	i	i	i	0.0692
CCN(CC)c1ccc(N=Cc2c(O)n(Cc3ccccc3)c(=O)[nH]c2=O)cc1	-7.27*!	i	i	i	i	-1.64
CN1CCN(c2ccc([N+](=O)[O-])c(N3CCCCC3)c2)CC1	i	i	i	i	i	-1
SMILES	RGS4 pot	MrgX1 ag	MrgX1 PAM	MrgX1 antag	RGS4 inh	Cl transport mod
Clc1ccc(C[n+]2c(-c3ccccc3)cc(-c3ccccc3)cc2-c2ccccc2)cc1	-8.1*	i	i	-6.86*	i	.
COc1ccc(Cn2c(O)c(/C=N/NC(=O)c3ccncc3)c(=O)[nH]c2=O)cc1	i	i	i	i	i	0.321
CCOC(=O)c1c(C)n(Cc2ccccc2)c2ccc(OCC(O)CNC(C)(C)C)cc12 (stereo unspecified)	i	i	i	-4.74*	i	.
CCOC(=O)c1c(-n2c(C)cc(C=C3C(=O)NC(=S)NC3=O)c2C)sc2c1CCCC2	i	28.3*	i	i	i	.
NC(Cc1nc2ccccc2[nH]1)c1ccc(Cl)cc1 (stereo unspecified)	i	i	i	i	i	-0.378
Cc1cc(-c2ccccc2)cc(-c2ccccc2)[n+]1CCc1ccccc1	-8.18*	i	i	-4.63*	i	.
C=C1C2[C@H](OC(C)=O)[C@@H]3CC(=O)[C@]4(C)OC[C@@]3(C)[C@@]4(O)[C@@H](OC(C)=O)[C@H](OC(C)=O)[C@@]2(COC(=O)c2ccccc2)[C@@H](OC(C)=O)C[C@@H]1O (stereo partly specified)	i	i	i	-5.39*	i	.
C=C(COC(C)=O)CC1CC(O)[C@]2(C)OC3CC4OC5C[C@]6(C)O[C@]7(C)CCC8OC9C[C@]%10(C)OC%11C(C)=CC(=O)OC%11CC%10OC9C[C@@H](C)C8OC7CC6O[C@]5(C)C/C=C\C4OC3CC2O1 (stereo partly specified)	i	.	.	.	18.4*	0.959
CCC(=O)N1CC(=O)Nc2ccc(F)cc2C1c1ccc(F)cc1 (stereo unspecified)	i	i	i	i	i	.
COc1ccc(-[n+]2c(-c3ccccc3)cc(-c3ccccc3)cc2-c2ccccc2)cc1	i	i	i	-4.88*	i	.
O=C(O)c1ccc(NC(=O)N2C[C@H]3C[C@@H](C2)c2cccc(=O)n2C3)cc1	-10.1*	i	i	i	i	.
CCCC[N+]12CCC(CC1)C(=C(c1ccccc1)c1ccccc1)C2	-8.59*	i	i	i	i	-0.0792
